Experimental data from ChEMBL document CHEMBL1122463, “2,3-dihydro-3-(1-pyrryl)spiro[benzofuran-2,4'-piperidine]s and 2,3-dihydro-3-(1-pyrryl)spiro[benzofuran-2,3'-pyrrolidine]s: novel antihypertensive agents” (1983).

Experiments:
Type in all cases: functional, Blood
[1] = species: Rattus norvegicus; test: Oral hypotensive activity in spontaneously hypertensive rats by using tail-cuff method measured as the initial BP
How it was run: (§1)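 Okamoto-Aoki strain spontaneously hypertensive rats. Compounds were suspended in distilled water with Tween 80 and given orally every day at 50, 30, 10 or 3 mg/kg. Systolic BP was measured by tail-cuff plethysmography on day 1 (predose and 2 h), day 3 (predose and 2 h) and day 5 (predose, 2 and 4 h). The screen used 4 rats; dose-response used 4–8 rats per dose.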

[2] = species: Rattus norvegicus; test: Oral hypotensive activity in spontaneously hypertensive rats by using tail-cuff method measured as change in systolic BP
How it was run: (§2)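 Okamoto-Aoki spontaneously hypertensive rats. Compound suspended in distilled water with Tween 80, given po daily, screening dose 50 mg/kg, dose-response at 50, 30, 10 or 3 mg/kg unless stated. Systolic BP by tail-cuff plethysmography on day 1 predose and 2 h, day 3 predose and 2 h, and day 5 predose, 2 and 4 h. Reported as peak decrease on day 3 (or day 5) at 2 h ± SEM. n = 4 in screen, 4–8 per dose.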

[3] = test system: Rattus norvegicus; test: (§3) Oral hypotensive activity in spontaneously hypertensive rats by using tail-cuff method measured as change in systolic BP at the dose of 10 mg/kg po.
How it was run: (§4)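 SHR of the Okamoto-Aoki strain, dosed orally every day with compound suspended in distilled water with Tween 80. Systolic pressure was taken by tail-cuff plethysmography on day 1 (predose, 2 h), day 3 (predose, 2 h) and day 5 (predose, 2 and 4 h). Initial BP is the pretreatment systolic pressure, with 4–8 rats per dose in the dose-response screen.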

[4] = test system: Rattus norvegicus; test: (§5) Oral hypotensive activity in spontaneously hypertensive rats by using tail-cuff method measured as change in systolic BP at the dose of 25 mg/kg po.; how it was run: as §4
[5] = test system: Rattus norvegicus; test: (§6) Oral hypotensive activity in spontaneously hypertensive rats by using tail-cuff method measured as change in systolic BP at the dose of 50 mg/kg po.; how it was run: as §1
[6] = test system: Rattus norvegicus; test: (§7) Oral hypotensive activity in spontaneously hypertensive rats by using tail-cuff method measured as change in systolic BP at the dose of 5 mg/kg po.; how it was run: as §1
[7] = test system: Rattus norvegicus; test: as §3; how it was run: as §2; remark: listed apart in the source
[8] = test system: Rattus norvegicus; test: as §5; how it was run: as §2; remark: listed apart in the source
[9] = test system: Rattus norvegicus; test: as §6; how it was run: as §2; remark: listed apart in the source
[10] = test system: Rattus norvegicus; test: as §7; how it was run: as §2; remark: listed apart in the source
[11] = test system: Rattus norvegicus; test: as §7; how it was run: as §4; remark: listed apart in the source
[12] = species: Rattus norvegicus; test: Hypotensive activity in renal hypertensive rats by using tail-cuff method measured as BP on (1/2) day/h postdrug
How it was run: (§8)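 Renal hypertension made in male Sprague-Dawley rats (Grollman modification). Under pentobarbital (50 mg/kg ip), the right kidney was removed and silk sutures tied around both poles of the left kidney to constrict it. After 3 weeks, rats with systolic BP >150 mmHg were used. Compound given po daily to 4 rats. Systolic BP by tail-cuff plethysmography at the listed day/hour after dosing.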

[13] = species: Rattus norvegicus; test: Hypotensive activity in renal hypertensive rats by using tail-cuff method measured as BP on (2/0) day/h postdrug; how it was run: as §8
[14] = species: Rattus norvegicus; test: Hypotensive activity in renal hypertensive rats by using tail-cuff method measured as BP on (2/2) day/h postdrug; how it was run: as §8
[15] = species: Rattus norvegicus; test: Hypotensive activity in renal hypertensive rats by using tail-cuff method measured as BP on (3/0) day/h postdrug; how it was run: as §8
[16] = species: Rattus norvegicus; test: Hypotensive activity in renal hypertensive rats by using tail-cuff method measured as BP on (3/2)day/h postdrug; how it was run: as §8
[17] = species: Rattus norvegicus; test: Hypotensive activity in renal hypertensive rats by using tail-cuff method measured as initial BP; how it was run: as §8

Work on `OCCN1CCC2(CC1)Oc1ccccc1C2n1cccc1` (stereo not given) yielded a BP [1] of 170 mmHg and a Delta blood pressure [2] of 39 mmHg.

`c1ccc(CN2CCC3(C2)Oc2ccccc2C3n2cccc2)cc1` (stereo not given) gave a BP [3] of 171 mmHg, a BP [4] of 185 mmHg and a BP [5] of 211 mmHg. The BP [6] was 198 mmHg, the Delta blood pressure [7] was -10 mmHg and the Delta blood pressure [8] was 18 mmHg. It also gave a Delta blood pressure [9] of 42 mmHg and a Delta blood pressure [10] of 27 mmHg.

`CCN(CC)CCN1CCC2(CC1)Oc1ccccc1C2n1cccc1` (stereo not given) was tested, and the BP [1] was 185 mmHg and the Delta blood pressure [2] was 38 mmHg.

In the case of `c1ccc2c(c1)OC1(CCNC1)C2n1cccc1` (stereo not given), the BP [3] is reported as 179 mmHg, the Delta blood pressure [3] is reported as 36 mmHg and the BP [4] is reported as 181 mmHg. For the same compound, the Delta blood pressure [4] was 13 mmHg, the BP [5] was 223 mmHg and the Delta blood pressure [5] was 58 mmHg. It also gave a BP [6] of 200 mmHg and a Delta blood pressure [11] of 17 mmHg.

Compound `CN1CCC2(C1)Oc1ccccc1C2n1cccc1` (stereo in doubt; 10) has a BP ([5]; 50 mg/kg) of 197 mmHg and a Delta blood pressure ([5]; 50 mg/kg) of 38 mmHg.

`CN1CCC2(C1)Oc1ccccc1C2n1cccc1` (stereo in doubt; 11) was tested, and the BP ([5]; 50 mg/kg) was 180 mmHg and the Delta blood pressure ([5]; 50 mg/kg) was 14 mmHg.

With `C[C@H](CS)C(=O)N1CCC[C@H]1C(=O)O` [CAPTOPRIL] the BP [12] was 181 mmHg, the BP [13] was 185 mmHg and the BP [14] was 169 mmHg. For the same compound, the BP [15] was 163 mmHg, the BP [16] was 152 mmHg and the BP [17] was 192 mmHg.
